Legend:
[1] = Metabolic stability in human liver S9 fraction assessed as compound remaining at 10 uM after 30 mins by HPLC analysis in absence of NADP; format: ADME, subcellular; settings: read-out: Stability
[2] = Metabolic stability in human liver S9 fraction assessed as compound remaining at 10 uM after 30 mins by HPLC analysis in presence of NADP; format: ADME, subcellular; settings: read-out: Stability
[3] = Metabolic stability in human intestine S9 fraction assessed as compound remaining at 10 uM after 30 mins by HPLC analysis in absence of NADP; format: ADME, tissue-based; settings: read-out: Stability
[4] = Metabolic stability in dog intestine S9 fraction assessed as compound remaining at 10 uM after 60 mins by HPLC analysis in absence of NADP; format: ADME, tissue-based, Canis lupus familiaris; settings: read-out: Stability
How it was run: (§1)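 Liver or intestinal S9 at final 1 mg/mL in 50 mM potassium phosphate, with or without NADPH-regenerating system (1.3 mM NADP, 3.3 mM glucose-6-phosphate, 0.4 U/mL G6PDH, 3.3 mM MgCl₂); 10 min preincubation at 37 °C; compound at final 10 μM; samples at start and 60 min quenched in cold acetonitrile, centrifuged, HPLC; % parent remaining.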

[5] = Cytotoxicity against human HuH7 cells after 72 hrs by celltiter-glo assay; format: cell-based, Huh-7
How it was run: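 Replicon 1b Huh7 cells seeded 2 × 10⁴/well; after 24 h, 11 serial 2× dilutions from 100 μM (three repeats each) with no-compound control; 72 h at 37 °C, CO₂, log-phase growth; viability by CellTiter-Glo luminescence; CC₅₀ = concentration giving 50% signal.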

[6] = Metabolic stability in dog liver S9 fraction assessed as compound remaining at 10 uM after 60 mins by HPLC analysis in absence of NADP; format: ADME, subcellular, Canis lupus familiaris; settings: read-out: Stability; how it was run: as §1
[7] = Metabolic stability in dog intestine S9 fraction assessed as compound remaining at 10 uM after 60 mins by HPLC analysis in presence of NADP; format: ADME, tissue-based, Canis lupus familiaris; settings: read-out: Stability; how it was run: as §1
[8] = Metabolic stability in dog liver S9 fraction assessed as compound remaining at 10 uM after 60 mins by HPLC analysis in presence of NADP; format: ADME, subcellular, Canis lupus familiaris; settings: read-out: Stability; how it was run: as §1
[9] = Metabolic stability in mouse plasma assessed as compound remaining at 1 ug/ml after 30 mins; format: ADME, cell-free; settings: read-out: Stability
[10] = Metabolic stability in human intestine S9 fraction assessed as compound remaining at 10 uM after 30 mins by HPLC analysis in presence of NADP; format: ADME, tissue-based; settings: read-out: Stability
Hepatitis C virus = experiment: Antiviral activity against HCV1b infected in human HuH7 cells assessed as inhibition of viral replication after 48 hrs by luciferase reporter gene assay; format: functional, organism-based, Hepacivirus hominis; settings: genotype 1b, Huh-7, 48 h
How it was run: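 Huh7 cells carrying genotype 1b bicistronic subgenomic replicon, seeded 2 × 10⁴/well without G-418; compounds added 18-24 h later, 48 h exposure; 3× or 4× serial dilutions over 0.0001-10 μM in triplicate/quadruplicate; Renilla luciferase read-out versus untreated cells; EC₅₀ by four-parameter sigmoidal nonlinear regression; at least three independent assays.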

[11] = Metabolic stability in rat liver S9 fraction assessed as compound remaining at 10 uM after 60 mins by HPLC analysis in absence of NADP; format: ADME, subcellular; settings: read-out: Stability
How it was run: (§2)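 Rat liver or intestinal S9 at 1 mg/mL final in 50 mM potassium phosphate, with or without NADPH-regenerating system (final 1.3 mM NADP, 3.3 mM glucose-6-phosphate, 0.4 U/mL G6P dehydrogenase, 3.3 mM MgCl2). Preincubated 10 min at 37 °C with shaking, started with compound at 10 μM final. Samples taken at 0 and 60 min, quenched in cold acetonitrile, centrifuged, and parent disappearance measured by HPLC.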

[12] = Metabolic stability in human liver S9 fraction assessed as compound remaining at 10 uM after 60 mins by HPLC analysis in absence of NADP; format: ADME, subcellular; settings: read-out: Stability; how it was run: as §1
[13] = Metabolic stability in rat liver S9 fraction assessed as compound remaining at 10 uM after 60 mins by HPLC analysis in presence of NADP; format: ADME, subcellular; settings: read-out: Stability; how it was run: as §2
[14] = Metabolic stability in cynomolgus monkey liver S9 fraction assessed as compound remaining at 10 uM after 60 mins by HPLC analysis in presence of NADP; format: ADME, subcellular, Macaca fascicularis; settings: read-out: Stability; how it was run: as §1
[15] = Metabolic stability in mouse plasma assessed as compound remaining at 1 ug/ml after 4 hrs; format: ADME, cell-free; settings: read-out: Stability
[16] = Metabolic stability in cynomolgus monkey intestine S9 fraction assessed as compound remaining at 10 uM after 60 mins by HPLC analysis in presence of NADP; format: ADME, tissue-based, Macaca fascicularis; settings: read-out: Stability; how it was run: as §1
[17] = Metabolic stability in cynomolgus monkey intestine S9 fraction assessed as compound remaining at 10 uM after 60 mins by HPLC analysis in absence of NADP; format: ADME, tissue-based, Macaca fascicularis; settings: read-out: Stability; how it was run: as §1
[18] = Metabolic stability in human intestine S9 fraction assessed as compound remaining at 10 uM after 60 mins by HPLC analysis in presence of NADP; format: ADME, tissue-based; settings: read-out: Stability; how it was run: as §1
[19] = Metabolic stability in rat intestine S9 fraction assessed as compound remaining at 10 uM after 60 mins by HPLC analysis in absence of NADP; format: ADME, tissue-based; settings: read-out: Stability; how it was run: as §2
[20] = Metabolic stability in human intestine S9 fraction assessed as compound remaining at 10 uM after 60 mins by HPLC analysis in absence of NADP; format: ADME, tissue-based; settings: read-out: Stability; how it was run: as §1
[21] = Metabolic stability in rat intestine S9 fraction assessed as compound remaining at 10 uM after 60 mins by HPLC analysis in presence of NADP; format: ADME, tissue-based; settings: read-out: Stability; how it was run: as §2
[22] = Metabolic stability in human liver S9 fraction assessed as compound remaining at 10 uM after 60 mins by HPLC analysis in presence of NADP; format: ADME, subcellular; settings: read-out: Stability; how it was run: as §1
[23] = Metabolic stability in cynomolgus monkey liver S9 fraction assessed as compound remaining at 10 uM after 60 mins by HPLC analysis in absence of NADP; format: ADME, subcellular, Macaca fascicularis; settings: read-out: Stability; how it was run: as §1
Liver [24] = experiment: AUC (0 to 6 hrs) in ICR mouse liver at 50 mg/kg, po by LC-MS/MS analysis; format: ADME, organism-based; set-up: time < 6 hr, dose 50 mg/kg, route oral; settings: in vivo
[25] = Cmax in ICR mouse plasma at 50 mg/kg, po by LC-MS/MS analysis; format: ADME, organism-based; set-up: dose 50 mg/kg, route oral
Plasma = experiment: Dose normalized AUC in ICR mouse plasma at 50 mg/kg, po by LC-MS/MS analysis; format: ADME, organism-based; set-up: dose 50 mg/kg, route oral; settings: in vivo
Liver [26] = experiment: Dose normalized AUC in ICR mouse liver at 50 mg/kg, po by LC-MS/MS analysis; format: ADME, organism-based; set-up: dose 50 mg/kg, route oral; settings: in vivo
[27] = Metabolic stability in dog plasma assessed as compound remaining at 1 ug/ml after 30 mins; format: ADME, cell-free, Canis lupus familiaris; settings: read-out: Stability
How it was run: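 Duplicate incubations; compound at final 1 μg/mL in plasma preincubated and kept at […]; samples taken at 30 or 240 min, quenched with ice-cold acetonitrile, centrifuged, supernatant diluted with water; parent quantified by LC-MS/MS (Polar-RP column, formic acid water/acetonitrile gradient, positive ion mode); % remaining reported.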

Homo sapiens = species on record: Homo sapiens; experiment: Metabolic stability in human plasma assessed as compound remaining at 1 ug/ml after 30 mins
Liver [28] = experiment: AUC (0 to 24 hrs) in ICR mouse liver at 50 mg/kg, po by LC-MS/MS analysis; format: ADME, organism-based; set-up: time < 24 hr, dose 50 mg/kg, route oral; settings: in vivo

Row | SMILES | remaining at 1 h, 10 µM [4] [%] | CC50 at 72 h [5] [nM] | remaining at 1 h, 10 µM [6] [%] | remaining at 1 h, 10 µM [7] [%] | remaining at 1 h, 10 µM [8] [%] | remaining at 0.5 h, 1 ug/ml [9] [%] | EC50 (Hepatitis C virus) [nM] | remaining at 1 h, 10 µM [11] [%] | remaining at 1 h, 10 µM [12] [%] | remaining at 1 h, 10 µM [13] [%] | remaining at 1 h, 10 µM [14] [%] | remaining at 1 h, 10 µM [16] [%] | remaining at 1 h, 10 µM [17] [%] | remaining at 1 h, 10 µM [18] [%] | remaining at 1 h, 10 µM [19] [%] | remaining at 1 h, 10 µM [20] [%] | AUC (Liver [24]) [ng·h/g] | Cmax [25] [ng/mL] | AUC (Plasma) [ng·h/mL] | AUC (Liver [26]) [ng·h/g] | other results
1 | CC(C)C[C@H](NP(=O)(OC[C@H]1O[C@@H](n2cnc3c(=O)[nH]c(N)nc32)[C@](C)(O)[C@@H]1O)Oc1cccc2ccccc12)C(=O)OCc1ccccc1 (stereo partly drawn) | 33 | > 50000 | 48 | 12 | 14 | 2 | 120 | – | – | – | – | – | – | – | – | – | – | – | – | – | remaining at 0.5 h, 10 µM [1]: 44%; remaining at 0.5 h, 10 µM [2]: 0%; remaining at 0.5 h, 10 µM [3]: 28%; remaining at 0.5 h, 10 µM [10]: 8%
2 | CC[C@H](C)[C@H](NP(=O)(OC[C@H]1O[C@@H](n2cnc3c(=O)[nH]c(N)nc32)[C@](C)(O)[C@@H]1O)Oc1cccc2ccccc12)C(=O)OCc1ccccc1 (stereo partly drawn) | 96 | > 50000 | 84 | 87 | 64 | 100 | 900 | 78 | 83 | 37 | 0 | 29 | 95 | 52 | 70 | 74 | – | – | – | – | remaining at 4 h, 1 ug/ml [15]: 95%; remaining at 1 h, 10 µM [21]: 71%; remaining at 1 h, 10 µM [22]: 29%; remaining at 1 h, 10 µM [23]: 89%
3 | C[C@H](NP(=O)(OC[C@H]1O[C@@H](n2cnc3c(=O)[nH]c(N)nc32)[C@](C)(O)[C@@H]1O)Oc1cccc2ccccc12)C(=O)OCC(C)(C)C (stereo partly drawn) | 56 | > 100000 | 87 | 42 | 49 | 0.3 | 57 | 31 | 59 | 5 | 16 | 20 | 68 | 28 | 86 | 49 | 1584 | 262 | 38 | 32 | remaining at 1 h, 10 µM [21]: 57%; remaining at 1 h, 10 µM [22]: 7%; remaining at 1 h, 10 µM [23]: 88%
4 | CC(C)[C@H](NP(=O)(OC[C@H]1O[C@@H](n2cnc3c(=O)[nH]c(N)nc32)[C@](C)(O)[C@@H]1O)Oc1cccc2ccccc12)C(=O)OCc1ccccc1Cl (stereo partly drawn) | – | > 100000 | – | – | – | 69 | 430 | – | – | – | – | – | – | – | – | – | 880 | 518 | 49 | 18 | remaining at 0.5 h, 1 ug/ml [27]: 100%; remaining at 0.5 h, 1 ug/ml (Homo sapiens): 77%
5 | CC(C)[C@H](NP(=O)(OC[C@H]1O[C@@H](n2cnc3c(=O)[nH]c(N)nc32)[C@](C)(O)[C@@H]1O)Oc1cccc2ccccc12)C(=O)OC1CCCCC1 (stereo partly drawn) | – | > 100000 | – | – | – | 95 | 1000 | – | – | – | – | – | – | – | – | – | 815 | 185 | 33 | 77 | AUC (Liver [28]): 3860 ng·h/g; remaining at 0.5 h, 1 ug/ml [27]: 95%; remaining at 0.5 h, 1 ug/ml (Homo sapiens): 97%
